Data: ChEMBL document CHEMBL1817608, “Synthesis and anti-inflammatory effects of a series of novel 7-hydroxycoumarin derivatives” (Eur J Med Chem, 2011)

Experiments:
J774 [1] = assay: Antiinflammatory activity in mouse J774 cells assessed as inhibition of LPS-induced NO production at 10 uM by Griess reaction; assay type: functional
Procedure, shortened: (§1)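 Confluent J774 macrophages, grown 72 h in 24-well plates, were stimulated with LPS in fresh medium containing compound. Nitrite was quantified against a sodium nitrite standard. Results were given as % inhibition versus LPS alone, mean ± S.E.M.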

J774 [2] = assay: Antiinflammatory activity in mouse J774 cells assessed as inhibition of LPS-induced NO production at 100 uM by Griess reaction; assay type: functional; procedure, shortened: as §1
J774 [3] = assay: Cytotoxicity against mouse J774 cells at 100 uM by XTT assay; assay type: cell-based; settings: j774, 100 µM
Procedure, shortened: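 Confluent J774 monolayers were exposed to compound under the same conditions as the anti-inflammatory assays. Viability was read as mitochondrial dehydrogenase reduction of XTT to formazan.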

J774 [4] = assay: Inhibition of LPS-stimulated IL-6 production in mouse J774 cells at 10 uM by ELISA
J774 [5] = assay: Inhibition of LPS-stimulated IL-6 production in mouse J774 cells at 100 uM by ELISA
J774 [6] = assay: Inhibition of LPS-stimulated iNOS protein expression in mouse J774 cells at 10 uM by Western blot analysis
J774 [7] = assay: Inhibition of LPS-stimulated iNOS protein expression in mouse J774 cells at 100 uM by Western blot analysis
J774 [8] = assay: Antiinflammatory activity in mouse J774 cells assessed as inhibition of LPS-induced COX-2 protein expression at 10 uM by Western blot
J774 [9] = assay: Antiinflammatory activity in mouse J774 cells assessed as inhibition of LPS-induced COX-2 protein expression at 100 uM by Western blot
[10] = target: Transcription factor p65 (Mus musculus) (UniProt Q04207); assay: Inhibition of NF-kB p65 nuclear translocation in LPS-stimulated mouse J774 cells at 100 uM by Western blot analysis; assay type: cell-based
Procedure, shortened: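 J774 murine macrophages were grown in DMEM glutamax-I with 10% heat-inactivated FBS and antibiotics for 72 h to confluence, then given compound with LPS in fresh medium. Nuclear extracts were made by hypotonic lysis followed by high-salt extraction of the nuclei. 20 µg protein was run on 10% SDS-PAGE and blotted onto nitrocellulose. Blots were probed with anti-p65 and an HRP secondary antibody, and chemiluminescence was quantified. Results are mean ± SEM.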

[11] = target: Transcription factor p65 (Mus musculus) (UniProt Q04207); assay: Inhibition of NF-kB p65 nuclear translocation in LPS-stimulated mouse J774 cells by Western blot analysis; assay type: cell-based; settings: concentration not given here
Procedure, shortened: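 Nuclear extracts were prepared from LPS-treated J774 cells using hypotonic buffer A followed by high-salt buffer C (420 mM NaCl). Extract protein (20 µg) was run on 10% SDS-PAGE, blotted, and probed with anti-NF-κB p65 antibody, then detected by chemiluminescence.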

J774 [12] = assay: Inhibition of LPS-stimulated iNOS mRNA expression in mouse J774 cells by RT-PCR analysis; assay type: functional
Procedure, shortened: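 J774 cells were incubated for 3 h with LPS plus compound. Total RNA was extracted and reverse-transcribed, then run by real-time PCR for 40 cycles (95 °C 15 s / 60 °C 1 min), in duplicate. iNOS mRNA was quantified from a standard curve built with LPS-stimulated J774 RNA and normalised to GAPDH.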

Chain of Transcription factor p65 (Mus musculus) (Q04207 whole entry): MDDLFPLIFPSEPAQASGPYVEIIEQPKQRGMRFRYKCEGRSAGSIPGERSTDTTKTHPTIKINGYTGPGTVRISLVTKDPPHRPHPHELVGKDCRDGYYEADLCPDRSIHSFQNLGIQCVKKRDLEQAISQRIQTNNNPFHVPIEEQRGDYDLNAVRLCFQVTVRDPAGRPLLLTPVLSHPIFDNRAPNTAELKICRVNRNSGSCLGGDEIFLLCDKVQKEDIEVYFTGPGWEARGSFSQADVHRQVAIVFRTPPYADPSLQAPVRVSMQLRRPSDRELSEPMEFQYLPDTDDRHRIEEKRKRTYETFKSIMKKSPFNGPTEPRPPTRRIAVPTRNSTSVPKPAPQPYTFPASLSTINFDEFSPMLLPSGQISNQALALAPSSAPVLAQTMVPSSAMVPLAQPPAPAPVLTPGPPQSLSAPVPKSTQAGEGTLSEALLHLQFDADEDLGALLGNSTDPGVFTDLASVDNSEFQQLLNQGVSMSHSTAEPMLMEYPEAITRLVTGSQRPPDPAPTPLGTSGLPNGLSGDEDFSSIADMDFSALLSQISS

CCCc1cc(=O)oc2c(OC)c(O)ccc12
inhibition at 10 µM (J774 [1]): 57% | inhibition at 100 µM (J774 [2]): 83.7% | Activity (J774 [3]): Non-toxic | inhibition at 10 µM (J774 [4]): 11% | inhibition at 100 µM (J774 [5]): 73.4% | inhibition at 10 µM (J774 [6]): 13.4% | inhibition at 100 µM (J774 [7]): 74.6% | inhibition at 10 µM (J774 [8]): -38.9% | inhibition at 100 µM (J774 [9]): 8.6%

COc1c(O)ccc2c(C)c(F)c(=O)oc12
inhibition at 10 µM (J774 [1]): 15.8% | inhibition at 100 µM (J774 [2]): 50.2% | Activity (J774 [3]): Non-toxic | inhibition at 10 µM (J774 [4]): 10.7% | inhibition at 100 µM (J774 [5]): 14.8% | inhibition at 10 µM (J774 [6]): 2.7% | inhibition at 100 µM (J774 [7]): 86.2% | inhibition at 10 µM (J774 [8]): -15.4% | inhibition at 100 µM (J774 [9]): -36.8%

S=C(S)N1CCCC1 [PYRROLIDINE DITHIOCARBAMATE]
inhibition [10]: 95% | inhibition at 100 µM (J774 [7]): 97%

Cc1cc(=O)oc2c(C)c(O)ccc12
inhibition at 10 µM (J774 [1]): 17.3% | inhibition at 100 µM (J774 [2]): 65.7% | Activity (J774 [3]): Non-toxic | inhibition at 10 µM (J774 [4]): 17.5% | inhibition at 100 µM (J774 [5]): 82.8% | inhibition at 10 µM (J774 [6]): 20.1% | inhibition at 100 µM (J774 [7]): 61.4% | inhibition at 10 µM (J774 [8]): 2.3% | inhibition at 100 µM (J774 [9]): 7.8%

CCc1c(C)c2ccc(O)cc2oc1=O
inhibition at 10 µM (J774 [1]): 43.3% | inhibition at 100 µM (J774 [2]): 92.3% | inhibition [11]: 65% | Activity (J774 [3]): Non-toxic | inhibition (INH) (J774 [12]): 50% | inhibition at 10 µM (J774 [4]): 27.9% | inhibition at 10 µM (J774 [6]): 7.5% | inhibition at 100 µM (J774 [7]): 91% | inhibition at 10 µM (J774 [8]): -29.9% | inhibition at 100 µM (J774 [9]): -73.2%

O=c1cc(-c2ccccc2)c2ccc(O)cc2o1
inhibition at 10 µM (J774 [1]): 54.8% | inhibition at 100 µM (J774 [2]): 85% | Activity (J774 [3]): Non-toxic | inhibition at 100 µM (J774 [5]): 95.7% | inhibition at 10 µM (J774 [6]): 46.5% | inhibition at 100 µM (J774 [7]): 93% | inhibition at 10 µM (J774 [8]): -47.1% | inhibition at 100 µM (J774 [9]): -0.4%

CCc1c(C)c2ccc(O)c(C)c2oc1=O
inhibition at 10 µM (J774 [1]): 46.5% | inhibition at 100 µM (J774 [2]): 87% | Activity (J774 [3]): Non-toxic | inhibition at 10 µM (J774 [4]): 26.1% | inhibition at 100 µM (J774 [5]): 94.9% | inhibition at 10 µM (J774 [6]): 18.9% | inhibition at 100 µM (J774 [7]): 65.2% | inhibition at 10 µM (J774 [8]): -36.8% | inhibition at 100 µM (J774 [9]): 21%

CCCc1cc(=O)oc2cc(O)cc(C)c12
inhibition at 10 µM (J774 [1]): 38.5% | inhibition at 100 µM (J774 [2]): 62.5% | Activity (J774 [3]): Non-toxic | inhibition at 10 µM (J774 [4]): 12.2% | inhibition at 100 µM (J774 [5]): 54.3% | inhibition at 10 µM (J774 [6]): 7.8% | inhibition at 100 µM (J774 [7]): 87.8% | inhibition at 10 µM (J774 [8]): -6.8% | inhibition at 100 µM (J774 [9]): -45.6%

O=c1cc(-c2ccccc2F)c2ccc(O)cc2o1
inhibition at 10 µM (J774 [1]): 50.4% | inhibition at 100 µM (J774 [2]): 87.5% | Activity (J774 [3]): Non-toxic | inhibition at 10 µM (J774 [4]): 0.3% | inhibition at 100 µM (J774 [5]): 92.7% | inhibition at 10 µM (J774 [6]): 48.8% | inhibition at 100 µM (J774 [7]): 95.4% | inhibition at 10 µM (J774 [8]): -34.7% | inhibition at 100 µM (J774 [9]): -16.6%

Cc1c(F)c(=O)oc2cc(O)ccc12
inhibition at 10 µM (J774 [1]): 7.4% | inhibition at 100 µM (J774 [2]): 62.8% | Activity (J774 [3]): Non-toxic | inhibition at 10 µM (J774 [4]): 21.2% | inhibition at 100 µM (J774 [5]): 38.1% | inhibition at 10 µM (J774 [6]): 46.5% | inhibition at 100 µM (J774 [7]): 53% | inhibition at 10 µM (J774 [8]): -2.2% | inhibition at 100 µM (J774 [9]): -25.1%

Cc1cc(O)cc2oc(=O)cc(C)c12
inhibition at 10 µM (J774 [1]): -8.6% | inhibition at 100 µM (J774 [2]): 71% | Activity (J774 [3]): Non-toxic | inhibition at 10 µM (J774 [4]): 14.5% | inhibition at 100 µM (J774 [5]): 66.4% | inhibition at 10 µM (J774 [6]): -19.7% | inhibition at 100 µM (J774 [7]): 74.3% | inhibition at 10 µM (J774 [8]): -14.8% | inhibition at 100 µM (J774 [9]): -17.5%

O=c1ccc2ccc(O)cc2o1 [UMBELLIFERONE]
inhibition at 10 µM (J774 [1]): 5.5% | inhibition at 100 µM (J774 [2]): 64.4% | Activity (J774 [3]): Non-toxic | inhibition at 10 µM (J774 [4]): 3.2% | inhibition at 100 µM (J774 [5]): 34.1% | inhibition at 10 µM (J774 [6]): 10% | inhibition at 100 µM (J774 [7]): 47.2% | inhibition at 10 µM (J774 [8]): -17.2% | inhibition at 100 µM (J774 [9]): -20.4%

Cc1cc(O)cc2oc(=O)ccc12
inhibition at 10 µM (J774 [1]): 9.2% | inhibition at 100 µM (J774 [2]): 80% | Activity (J774 [3]): Non-toxic | inhibition at 100 µM (J774 [5]): 4.2% | inhibition at 10 µM (J774 [6]): 2.7% | inhibition at 100 µM (J774 [7]): 86.2% | inhibition at 10 µM (J774 [8]): -44.1% | inhibition at 100 µM (J774 [9]): -60.4%

Cc1c(C)c2ccc(O)cc2oc1=O
inhibition at 10 µM (J774 [1]): 37.6% | inhibition at 100 µM (J774 [2]): 88.9% | inhibition [11]: 65% | Activity (J774 [3]): Non-toxic | inhibition (INH) (J774 [12]): 50% | inhibition at 10 µM (J774 [4]): 16.7% | inhibition at 100 µM (J774 [5]): 85.7% | inhibition at 10 µM (J774 [6]): 28.6% | inhibition at 100 µM (J774 [7]): 85.5% | inhibition at 10 µM (J774 [8]): -57.7% | inhibition at 100 µM (J774 [9]): 3.7%

CCCc1cc(=O)oc2cc(O)ccc12
inhibition at 10 µM (J774 [1]): 25.3% | inhibition at 100 µM (J774 [2]): 67.6% | Activity (J774 [3]): Non-toxic | inhibition at 10 µM (J774 [4]): 25.4% | inhibition at 100 µM (J774 [5]): 88.9% | inhibition at 10 µM (J774 [6]): 25.3% | inhibition at 100 µM (J774 [7]): 89.7% | inhibition at 10 µM (J774 [8]): -11.1% | inhibition at 100 µM (J774 [9]): 25%

Cc1cc(=O)oc2cc(O)ccc12 [HYMECROMONE]
inhibition at 10 µM (J774 [1]): -14.2% | inhibition at 100 µM (J774 [2]): 42.9% | Activity (J774 [3]): Non-toxic | inhibition at 10 µM (J774 [4]): 4.6% | inhibition at 100 µM (J774 [5]): 44.1% | inhibition at 10 µM (J774 [6]): 22.1% | inhibition at 100 µM (J774 [7]): 61.8% | inhibition at 10 µM (J774 [8]): 3.2% | inhibition at 100 µM (J774 [9]): 22.7%

COc1c(O)ccc2c(-c3ccccc3)cc(=O)oc12
inhibition at 10 µM (J774 [1]): 71.5% | inhibition at 100 µM (J774 [2]): 81.8% | Activity (J774 [3]): Non-toxic | inhibition at 100 µM (J774 [5]): 46.9% | inhibition at 10 µM (J774 [6]): 55.9% | inhibition at 100 µM (J774 [7]): 84.6% | inhibition at 10 µM (J774 [8]): -59.1% | inhibition at 100 µM (J774 [9]): -34.7%

Cc1c(C)c2c(C)cc(O)cc2oc1=O
inhibition at 10 µM (J774 [1]): 51.8% | inhibition at 100 µM (J774 [2]): 92.4% | inhibition [11]: 65% | Activity (J774 [3]): Non-toxic | inhibition (INH) (J774 [12]): 50% | inhibition at 100 µM (J774 [5]): 92.2% | inhibition at 10 µM (J774 [6]): 49.6% | inhibition at 100 µM (J774 [7]): 94.7% | inhibition at 10 µM (J774 [8]): -31.7% | inhibition at 100 µM (J774 [9]): 11.1%
